# Laboratory results taken from ChEMBL document CHEMBL1157421, “Tenacigenin B derivatives reverse P-glycoprotein-mediated multidrug resistance inHepG2/Dox cells” (J Nat Prod, 2008).
# Key:
# [1] = system: HepG2; experiment: Reversal of P-glycoprotein-mediated drug resistance in human HepG2 cells assessed as increase in sensitivity at 39.2 uM in presence of doxorubicin; type: cell-based
# Summary of the method: (§1)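 Resistance reversal by SRB assay. IC50s of doxorubicin, vinblastine, puromycin or paclitaxel were measured with or without modulator, with modulator alone as negative control and verapamil as positive control. Fold sensitization is the ratio of drug IC50 without modulator to drug IC50 with it. HepG2/Dox cells were kept drug-free for at least 7 days before use. Assays were run at least three times (mean ± SD).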
# [2] = system: HepG2; experiment: Reversal of P-glycoprotein-mediated drug resistance in human HepG2 cells assessed as increase in sensitivity at 39.2 uM in presence of puromycin; type: cell-based; summary of the method: as §1
# [3] = system: HepG2; experiment: Reversal of P-glycoprotein-mediated drug resistance in human HepG2 cells assessed as increase in sensitivity at 39.2 uM in presence of vinblastine; type: cell-based; summary of the method: as §1
# [4] = system: HepG2/Dox; experiment: Reversal of P-glycoprotein-mediated multidrug resistance in human HepG2/Dox cells assessed as increase in sensitivity at 39.2 uM in presence of vinblastine; type: cell-based; summary of the method: as §1
# [5] = system: HepG2/Dox; experiment: Reversal of P-glycoprotein-mediated multidrug resistance in human HepG2/Dox cells assessed as increase in sensitivity at 19.6 uM in presence of doxorubicin; type: cell-based; summary of the method: as §1
# [6] = system: HepG2/Dox; experiment: Reversal of P-glycoprotein-mediated multidrug resistance in human HepG2/Dox cells assessed as increase in sensitivity at 19.6 uM in presence of paclitaxel; type: cell-based; summary of the method: as §1
# [7] = system: HepG2/Dox; experiment: Reversal of P-glycoprotein-mediated multidrug resistance in human HepG2/Dox cells assessed as increase in sensitivity at 19.6 uM in presence of vinblastine; type: cell-based; summary of the method: as §1
# [8] = system: HepG2/Dox; experiment: Reversal of P-glycoprotein-mediated multidrug resistance in human HepG2/Dox cells assessed as increase in sensitivity at 19.6 uM in presence of puromycin; type: cell-based; summary of the method: as §1
# [9] = system: HepG2; experiment: Reversal of P-glycoprotein-mediated drug resistance in human HepG2 cells assessed as increase in sensitivity at 39.2 uM in presence of paclitaxel; type: cell-based; summary of the method: as §1
# [10] = system: HepG2/Dox; experiment: Reversal of P-glycoprotein-mediated multidrug resistance in human HepG2/Dox cells assessed as increase in sensitivity at 39.2 uM in presence of doxorubicin; type: cell-based; summary of the method: as §1
# [11] = system: HepG2/Dox; experiment: Reversal of P-glycoprotein-mediated multidrug resistance in human HepG2/Dox cells assessed as increase in sensitivity at 39.2 uM in presence of paclitaxel; type: cell-based; summary of the method: as §1
# [12] = system: HepG2; experiment: Growth inhibition of doxorubicin-sensitive human HepG2 cells at 80 uM; type: functional
# Summary of the method: (§2)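 SRB growth assay. HepG2 and HepG2/Dox cells were grown in RPMI 1640 with 10% FBS at 37 °C and 5% CO2; resistant cells were kept drug-free for at least 7 days before use. IC50 was taken from the SRB assay, with at least three repeats, reported as mean ± SD.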
# [13] = system: HepG2/Dox; experiment: Reversal of P-glycoprotein-mediated multidrug resistance in human HepG2/Dox cells assessed as increase in sensitivity at 39.2 uM in presence of puromycin; type: cell-based; summary of the method: as §1
# [14] = Growth inhibition of multidrug resistant human HepG2/Dox cells at 80 uM; type: functional; summary of the method: as §2
# [15] = Cell cycle arrest in multidrug resistant human HepG2/Dox cells assessed as accumulation in subG1 phase at 50 uM; type: functional, cell-based
# Summary of the method: (§3)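 Flow-cytometric cell-cycle profiling. About 2 × 10^5 cells were seeded per dish and left overnight, then exposed to medium with or without drug for 48 h. Cells were fixed in 70% EtOH at -20 °C overnight and treated with RNase A (100 µg/mL, 37 °C, 30 min). They were then stained with propidium iodide (40 µg/mL final) at room temperature for 5-10 min and read on a FACSCalibur.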
# [16] = Cell cycle arrest in multidrug resistant human HepG2/Dox cells assessed as accumulation in G2/M phase at 1 uM; type: functional, cell-based; summary of the method: as §3
# [17] = system: HepG2; experiment: Growth inhibition of human HepG2 cells after 72 hrs by SRB assay; type: functional, cell-based; settings: HepG2, 72 h
# Summary of the method: (§4)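 SRB growth assay giving IC50 values from at least three repeat experiments, reported as mean ± SD. HepG2/Dox is a doxorubicin-selected Pgp-overexpressing subline kept in 1.2 µM doxorubicin and grown drug-free for at least 7 days before use. Both lines grown in RPMI 1640 with 10% FBS at 37 °C, 5% CO2.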
# [18] = Cell cycle arrest in multidrug resistant human HepG2/Dox cells assessed as accumulation in S phase at 1 uM; type: functional, cell-based; summary of the method: as §3
# [19] = Cell cycle arrest in multidrug resistant human HepG2/Dox cells assessed as accumulation in G0/G1 phase at 50 uM; type: functional, cell-based; summary of the method: as §3
# [20] = system: HepG2; experiment: Cell cycle arrest in human HepG2 cells assessed as accumulation in subG1 phase at 0.2 uM; type: functional
# Summary of the method: (§5)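 Cells seeded at about 2 × 10^5 per dish and left overnight, then exposed to drug for 48 h. Collected, washed in PBS, fixed in 70% EtOH at -20 °C overnight, treated with RNase A (100 µg/mL) at 37 °C for 30 min, stained with propidium iodide (40 µg/mL final) at room temperature, and phase distribution read by flow cytometry.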
# [21] = Cell cycle arrest in multidrug resistant human HepG2/Dox cells assessed as accumulation in G2/M phase at 10 uM; type: functional, cell-based; summary of the method: as §3
# [22] = system: HepG2; experiment: Cell cycle arrest in human HepG2 cells assessed as accumulation in S phase at 0.2 uM; type: functional; summary of the method: as §5
# [23] = Cell cycle arrest in multidrug resistant human HepG2/Dox cells assessed as accumulation in subG1 phase at 1 uM; type: functional, cell-based; summary of the method: as §3
# [24] = Cell cycle arrest in multidrug resistant human HepG2/Dox cells assessed as accumulation in subG1 phase at 10 uM; type: functional, cell-based; summary of the method: as §3
# [25] = Growth inhibition of multidrug resistant human HepG2/Dox cells after 72 hrs by SRB assay; type: functional, cell-based; summary of the method: as §4
# [26] = Cell cycle arrest in multidrug resistant human HepG2/Dox cells assessed as accumulation in S phase at 50 uM; type: functional, cell-based; summary of the method: as §3
# [27] = system: HepG2; experiment: Cell cycle arrest in human HepG2 cells assessed as accumulation in G0/G1 phase at 0.2 uM; type: functional; summary of the method: as §5
# [28] = Cell cycle arrest in multidrug resistant human HepG2/Dox cells assessed as accumulation in G2/M phase at 50 uM; type: functional, cell-based; summary of the method: as §3
# [29] = system: HepG2; experiment: Cell cycle arrest in human HepG2 cells assessed as accumulation in G2/M phase at 0.2 uM; type: functional; summary of the method: as §5
# [30] = Cell cycle arrest in multidrug resistant human HepG2/Dox cells assessed as accumulation in G0/G1 phase at 1 uM; type: functional, cell-based; summary of the method: as §3
# [31] = Cell cycle arrest in multidrug resistant human HepG2/Dox cells assessed as accumulation in G0/G1 phase at 10 uM; type: functional, cell-based; summary of the method: as §3
# [32] = Cell cycle arrest in multidrug resistant human HepG2/Dox cells assessed as accumulation in S phase at 10 uM; type: functional, cell-based; summary of the method: as §3
smiles,measurement,setting,value
CC(=O)O[C@@H]1[C@@H](OC(=O)c2ccccc2)[C@@H]2[C@@]3(C)CC[C@H](O)C[C@@H]3CC[C@]23O[C@@]32CC[C@@H](C(C)=O)[C@@]12C [11ALPHA-O-BENZOYL-12BETA-O-ACETYLTENACIGENIN B],Ratio IC50,[1],1.2
same,Ratio IC50,[2],1
same,Ratio IC50,[3],0.9
same,Ratio IC50,[4],53.1
same,Ratio IC50,[5],10.1
same,Ratio IC50,[6],42.4
same,Ratio IC50,[7],13
same,Ratio IC50,[8],8.1
same,Ratio IC50,[9],1
same,Ratio IC50,[10],15.6
same,Ratio IC50,[11],326
same,inhibition at 80 µM,[12],50%
same,Ratio IC50,[13],15.5
same,inhibition at 80 µM,[14],50%
COc1cccc2c1C(=O)c1c(O)c3c(c(O)c1C2=O)C[C@@](O)(C(=O)CO)C[C@@H]3O[C@H]1C[C@H](N)[C@H](O)[C@H](C)O1 [DOXORUBICIN],Activity,[15],4.9%
same,Activity,[16],33.5%
same,IC50,[17],0.17 µM
same,Activity,[18],7.7%
same,Activity,[19],12%
same,Activity,[20],0.9%
same,Activity,[21],60.8%
same,Activity,[22],8.9%
same,Activity,[23],2.4%
same,Activity,[24],3.4%
same,IC50,[25],8.6 µM
same,Activity,[26],5.6%
same,Activity,[27],4.9%
same,Activity,[28],73.4%
same,Activity,[29],76.6%
same,Activity,[30],51.3%
same,Activity,[31],24.8%
same,Activity,[32],6.9%
CC(=O)O[C@H]1C(=O)[C@@]2(C)[C@H]([C@H](OC(=O)c3ccccc3)[C@]3(O)C[C@H](OC(=O)[C@H](O)[C@@H](NC(=O)c4ccccc4)c4ccccc4)C(C)=C1C3(C)C)[C@]1(OC(C)=O)CO[C@@H]1C[C@@H]2O [PACLITAXEL],IC50,[17],0.0059 µM
same,IC50,[25],1.4 µM
COc1ccc(C[C@H](N)C(=O)N[C@H]2[C@@H](O)[C@H](n3cnc4c(N(C)C)ncnc43)O[C@@H]2CO)cc1 [PUROMYCIN],IC50,[17],0.21 µM
same,IC50,[25],20.2 µM
CC[C@]1(O)C[C@@H]2CN(CCc3c([nH]c4ccccc34)[C@@](C(=O)OC)(c3cc4c(cc3OC)N(C)[C@H]3[C@@](O)(C(=O)OC)[C@H](OC(C)=O)[C@]5(CC)C=CCN6CC[C@]43[C@@H]65)C2)C1 [VINBLASTINE],IC50,[17],0.00026 µM
same,IC50,[25],0.26 µM
